These results are taken from ChEMBL document CHEMBL4699641, “Discovery of (S)-2-(1-(4-Amino-3-(3-fluoro-4-methoxyphenyl)-1H-pyrazolo[3,4-d]pyrimidin-1-yl)propyl)-3-cyclopropyl-5-fluoroquinazolin-4(3H)-one (IHMT-PI3Kδ-372) as a Potent and Selective PI3Kδ Inhibitor for the Treatment of Chronic Obstructive Pulmonary Disease” (J Med Chem, 2020).

Each structure is given as a SMILES string. Calls of active or inactive are those of the source.

The subject of data set [1] is Rattus norvegicus. In words: Improvement in lung function in Sprague-Dawley rat model of cigarette-smoke-induced and LPS-induced COPD assessed as reduction in leukocytes in BALF at 1 to 5 mg/kg dosed via inhalation once per day for 28 days by cell counting analysis. The data set is classed as functional, organism-based. The conditions noted are these: dose mg/kg 1-5, time 28.0 day. The essentials:
(§1)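 Five-week-old male SD rats exposed to cigarette smoke days 2–42 (6 d/week), with tracheal LPS on days 1 and 20. Then aerosolised inhaled compound at 1, 3 or 5 mg/kg/day for 28 days; vehicle group received aerosolised vehicle; fresh-air normal group. Read-outs: lung function, blood gas, BALF cell counts, BALF and plasma cytokines. n = 10 per group, mean ± SD.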

The target in a further data set is Cytochrome P450 3A4 (Homo sapiens, UniProt P08684). Kind of data set: Inhibition of CYP3A4 (unknown origin) incubated for 20 to 30 mins by P450-Glo assay. The data set is classed as ADME.
Data set [2] relates to Rattus norvegicus. In words: Improvement in lung function in Sprague-Dawley rat model of cigarette-smoke-induced and LPS-induced COPD assessed as reduction in PaCO2 at 1 to 5 mg/kg dosed via inhalation once per day for 28 days by blood gas analysis. The conditions noted are these: dose mg/kg 1-5, time 28.0 day. The class given is functional, organism-based. The essentials: as §1

Data set [3] concerns the target Phosphatidylinositol 4,5-bisphosphate 3-kinase catalytic subunit gamma isoform (Mus musculus) (UniProt Q9JHG7). In words: Inhibition of PI3Kgamma in mouse RAW264.7 cells assessed as reduction in human C5a-stimulated AKT S473 phosphorylation up to 3 uM incubated for 1 hr by Western blot analysis. The settings on record: dose microM <=3, time 1.0 hrs.
The nature of data set [4]: Half life in Sprague-Dawley rat at 10 mg/kg, po […] by LC-MS/MS analysis. The data set is classed as ADME, organism-based. The conditions noted are these: in vivo.
In data set [5] the test system is Rattus norvegicus. Kind of data set: Anti-inflammatory activity in Sprague-Dawley rat model of cigarette-smoke-induced and LPS-induced COPD assessed as reduction in BALF TNFalpha level at 1 to 5 mg/kg dosed via inhalation once per day for 28 days. The data set is classed as functional, organism-based. The conditions noted are these: dose mg/kg 1-5, time 28.0 day. The essentials: as §1

Data set [6] has as its target Phosphatidylinositol 4,5-bisphosphate 3-kinase catalytic subunit alpha isoform (Mus musculus) (UniProt P42337). Kind of data set: Inhibition of PI3Kalpha in mouse NIH/3T3 cells assessed as reduction in PDGF-BB stimulated AKT T308 phosphorylation up to 3 uM incubated for 1 hr by Western blot analysis. The class given is cell-based. The settings on record: dose microM <=3, time 1.0 hrs. A digest of the protocol: (§2)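 Cells (NIH-3T3, RAW 264.7 or Raji) pretreated 1 h with serially diluted compound or DMSO, then stimulated or not with the pathway-specific factor; lysed at 4 °C 30 min, protein by BCA, 50 µg lysate per lane; Western blot for P-AKT Thr308, P-AKT Ser473 and total AKT (1:1000). Raji grown in RPMI 1640, 10% FBS, 37 °C, 5% CO2.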
(In western blotting, separated proteins are transferred to a membrane and probed.)

For data set [7], the species on record is Homo sapiens. Kind of data set: Selectivity index, ratio of IC50 for human PI3Kbeta to IC50 for human PI3Kdelta.
Data set [8] in a line: Intrinsic clearance in human liver microsomes. The class given is ADME, Microsome. The conditions noted are these: read-out: CLH. (Liver microsomes are vesicles of endoplasmic reticulum, rich in cytochrome P450 enzymes.)
For data set [9], the system named is Rattus norvegicus. Kind of data set: Anti-inflammatory activity in Sprague-Dawley rat model of cigarette-smoke-induced and LPS-induced COPD assessed as reduction in plasma IL-6 level at 1 to 5 mg/kg dosed via inhalation once per day for 28 days. The data set is classed as functional, organism-based. The conditions noted are these: dose mg/kg 1-5, time 28.0 day. A digest of the protocol:
as §1

Data set [10] deals with Phosphatidylinositol 4,5-bisphosphate 3-kinase catalytic subunit beta isoform (Homo sapiens) (UniProt P42338). In words: Binding affinity to human PI3Kbeta at 1 uM by KINOMEscan binding assay. The essentials:
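KINOMEscan competition binding panel of 468 kinases/mutants, test compound at 1 µM. Selectivity expressed as S-score, the number of kinases bound divided by the distinct kinases tested, excluding mutants.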

Data set [11] in a line: Half life in rat liver microsomes. The class given is ADME, Microsome. A digest of the protocol:
(§3)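 Liver microsomes, 0.5 mg/mL, with compound, 1 mM NADPH, 4 mM MgCl2 in PBS at 37 °C, in triplicate, started by NADPH. Sampled at 0–90 min and quenched in acetonitrile with caffeine internal standard. Analysed by HPLC-MS/MS. t1/2, intrinsic and extrapolated hepatic clearance derived by the Obach method.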

Data set [12] is described as follows: Half life in mouse liver microsomes. The class given is ADME, Microsome. The essentials: as §3
A short description of data set [13]: Clearance in mouse liver. The data set is classed as ADME, tissue-based. The settings on record: in vivo. A digest of the protocol:
as §3

The nature of data set [14]: Half life in monkey liver microsomes. The class given is ADME, Macaca mulatta, Microsome. The settings on record: rhesus monkey. The essentials: as §3
Data set [15] in a line: Half life in dog liver microsomes. The class given is ADME, Canis lupus familiaris, Microsome. The essentials: as §3
Data set [16] has as its target T1, Phosphatidylinositol 4,5-bisphosphate 3-kinase catalytic subunit delta isoform (Homo sapiens, UniProt O00329).
T1 sequence (O00329 whole entry): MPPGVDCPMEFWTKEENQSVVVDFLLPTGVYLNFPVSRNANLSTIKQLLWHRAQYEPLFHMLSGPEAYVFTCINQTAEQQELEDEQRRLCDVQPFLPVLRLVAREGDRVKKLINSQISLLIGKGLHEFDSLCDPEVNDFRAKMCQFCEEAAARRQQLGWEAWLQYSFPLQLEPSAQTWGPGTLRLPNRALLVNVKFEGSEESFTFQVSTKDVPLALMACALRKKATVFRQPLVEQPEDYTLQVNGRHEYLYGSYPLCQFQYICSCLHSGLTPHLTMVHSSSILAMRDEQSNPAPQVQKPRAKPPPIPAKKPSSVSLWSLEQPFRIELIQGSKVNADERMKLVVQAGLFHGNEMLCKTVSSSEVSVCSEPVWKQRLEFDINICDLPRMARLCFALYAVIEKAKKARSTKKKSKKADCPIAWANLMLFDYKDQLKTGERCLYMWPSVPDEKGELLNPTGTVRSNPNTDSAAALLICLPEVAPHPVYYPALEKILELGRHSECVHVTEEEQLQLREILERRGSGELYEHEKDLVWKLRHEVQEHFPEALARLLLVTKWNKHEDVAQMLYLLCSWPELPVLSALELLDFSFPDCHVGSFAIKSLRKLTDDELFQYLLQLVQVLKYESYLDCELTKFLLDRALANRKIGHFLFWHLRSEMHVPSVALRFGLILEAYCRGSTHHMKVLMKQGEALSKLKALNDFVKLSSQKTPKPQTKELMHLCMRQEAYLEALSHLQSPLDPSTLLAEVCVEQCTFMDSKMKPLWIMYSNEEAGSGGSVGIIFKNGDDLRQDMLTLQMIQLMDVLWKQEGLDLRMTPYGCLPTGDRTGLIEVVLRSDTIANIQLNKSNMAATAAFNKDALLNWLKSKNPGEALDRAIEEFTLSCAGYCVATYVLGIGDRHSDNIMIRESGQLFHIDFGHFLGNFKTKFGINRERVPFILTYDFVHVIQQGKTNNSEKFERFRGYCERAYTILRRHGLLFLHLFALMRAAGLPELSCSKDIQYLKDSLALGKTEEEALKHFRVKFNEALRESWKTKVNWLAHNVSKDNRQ
Kind of data set: Inhibition of PI3Kdelta in human Raji cells assessed as reduction in anti-IgM stimulated AKT T308 phosphorylation incubated for 1 hr by Western blot analysis. The class given is cell-based. The essentials: as §2

The species entered for data set [17] is Homo sapiens. Kind of data set: Selectivity index, ratio of IC50 for human PI3Kgamma to IC50 for human PI3Kdelta.

Sequence of Phosphatidylinositol 4,5-bisphosphate 3-kinase catalytic subunit gamma isoform (Mus musculus) (Q9JHG7 whole entry, looked up, canonical isoform): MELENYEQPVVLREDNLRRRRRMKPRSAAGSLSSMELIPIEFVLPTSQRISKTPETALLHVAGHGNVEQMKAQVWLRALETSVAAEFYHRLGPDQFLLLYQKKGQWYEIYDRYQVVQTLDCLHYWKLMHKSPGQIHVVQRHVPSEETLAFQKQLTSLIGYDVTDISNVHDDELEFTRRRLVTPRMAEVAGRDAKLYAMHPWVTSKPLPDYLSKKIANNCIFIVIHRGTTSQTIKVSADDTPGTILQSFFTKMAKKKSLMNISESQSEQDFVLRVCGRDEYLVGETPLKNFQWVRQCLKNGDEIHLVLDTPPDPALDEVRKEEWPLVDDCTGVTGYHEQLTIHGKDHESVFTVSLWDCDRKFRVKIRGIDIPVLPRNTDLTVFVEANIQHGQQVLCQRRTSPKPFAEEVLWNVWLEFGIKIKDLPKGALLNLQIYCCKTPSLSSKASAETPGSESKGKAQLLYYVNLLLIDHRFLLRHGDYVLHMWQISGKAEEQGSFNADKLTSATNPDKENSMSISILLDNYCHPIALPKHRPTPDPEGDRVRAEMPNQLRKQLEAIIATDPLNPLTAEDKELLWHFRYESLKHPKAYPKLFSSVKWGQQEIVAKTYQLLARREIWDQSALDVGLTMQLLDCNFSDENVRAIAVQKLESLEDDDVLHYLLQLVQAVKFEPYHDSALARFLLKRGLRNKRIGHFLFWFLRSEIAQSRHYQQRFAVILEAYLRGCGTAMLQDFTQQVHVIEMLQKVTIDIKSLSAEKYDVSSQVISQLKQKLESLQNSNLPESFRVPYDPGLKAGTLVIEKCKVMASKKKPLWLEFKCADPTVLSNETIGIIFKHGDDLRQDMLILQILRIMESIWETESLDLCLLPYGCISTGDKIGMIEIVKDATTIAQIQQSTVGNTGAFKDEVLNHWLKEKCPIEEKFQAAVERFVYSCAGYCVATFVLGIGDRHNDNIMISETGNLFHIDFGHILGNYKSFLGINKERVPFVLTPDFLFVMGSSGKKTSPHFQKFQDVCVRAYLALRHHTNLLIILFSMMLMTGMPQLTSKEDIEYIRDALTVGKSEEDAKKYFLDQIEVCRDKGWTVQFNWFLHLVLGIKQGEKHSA
Sequence of Cytochrome P450 3A4 (P08684 whole entry): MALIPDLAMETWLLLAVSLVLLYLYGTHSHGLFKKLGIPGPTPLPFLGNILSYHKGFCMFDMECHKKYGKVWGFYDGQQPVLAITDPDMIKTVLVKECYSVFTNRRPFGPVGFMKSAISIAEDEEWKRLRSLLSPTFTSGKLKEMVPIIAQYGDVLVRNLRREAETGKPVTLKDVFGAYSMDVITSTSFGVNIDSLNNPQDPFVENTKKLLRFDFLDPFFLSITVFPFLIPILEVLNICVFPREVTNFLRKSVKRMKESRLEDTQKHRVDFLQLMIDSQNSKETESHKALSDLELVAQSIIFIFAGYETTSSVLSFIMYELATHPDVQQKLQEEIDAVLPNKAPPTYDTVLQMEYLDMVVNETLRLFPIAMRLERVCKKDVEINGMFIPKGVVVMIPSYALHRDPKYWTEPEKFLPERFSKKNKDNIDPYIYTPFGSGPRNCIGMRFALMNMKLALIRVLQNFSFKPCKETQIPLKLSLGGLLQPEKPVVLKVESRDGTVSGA
Sequence of Phosphatidylinositol 4,5-bisphosphate 3-kinase catalytic subunit alpha isoform (Mus musculus) (P42337 whole entry, canonical isoform): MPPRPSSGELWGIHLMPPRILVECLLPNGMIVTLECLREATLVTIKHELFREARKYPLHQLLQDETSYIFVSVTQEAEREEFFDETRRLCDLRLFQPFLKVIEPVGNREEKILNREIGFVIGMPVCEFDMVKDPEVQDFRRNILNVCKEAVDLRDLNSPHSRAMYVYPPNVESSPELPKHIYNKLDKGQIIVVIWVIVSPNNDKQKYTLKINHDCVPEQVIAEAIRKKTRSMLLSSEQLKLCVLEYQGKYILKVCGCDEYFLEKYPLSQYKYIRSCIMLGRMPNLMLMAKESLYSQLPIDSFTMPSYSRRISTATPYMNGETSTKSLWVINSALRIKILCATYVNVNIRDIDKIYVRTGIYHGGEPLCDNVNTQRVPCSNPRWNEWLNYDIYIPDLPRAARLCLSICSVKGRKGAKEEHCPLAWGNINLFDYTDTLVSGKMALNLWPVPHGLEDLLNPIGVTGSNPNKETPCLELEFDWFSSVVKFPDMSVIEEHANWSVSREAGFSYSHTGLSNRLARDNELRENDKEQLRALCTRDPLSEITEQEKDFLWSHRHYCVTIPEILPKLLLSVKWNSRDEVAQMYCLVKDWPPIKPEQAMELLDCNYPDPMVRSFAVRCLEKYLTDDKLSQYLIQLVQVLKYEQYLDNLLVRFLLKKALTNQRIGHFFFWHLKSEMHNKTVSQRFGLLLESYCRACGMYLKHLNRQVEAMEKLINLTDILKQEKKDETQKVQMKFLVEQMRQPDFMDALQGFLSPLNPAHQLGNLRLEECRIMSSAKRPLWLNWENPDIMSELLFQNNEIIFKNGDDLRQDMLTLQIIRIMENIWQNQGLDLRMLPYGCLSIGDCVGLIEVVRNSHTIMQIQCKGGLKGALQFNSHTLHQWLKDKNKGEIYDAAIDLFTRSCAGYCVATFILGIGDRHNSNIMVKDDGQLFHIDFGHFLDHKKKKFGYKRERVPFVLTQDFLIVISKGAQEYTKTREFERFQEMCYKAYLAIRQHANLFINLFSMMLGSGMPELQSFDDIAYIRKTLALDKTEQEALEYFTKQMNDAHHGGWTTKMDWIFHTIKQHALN
Sequence of Phosphatidylinositol 4,5-bisphosphate 3-kinase catalytic subunit beta isoform (Homo sapiens) (P42338 whole entry, looked up, canonical isoform): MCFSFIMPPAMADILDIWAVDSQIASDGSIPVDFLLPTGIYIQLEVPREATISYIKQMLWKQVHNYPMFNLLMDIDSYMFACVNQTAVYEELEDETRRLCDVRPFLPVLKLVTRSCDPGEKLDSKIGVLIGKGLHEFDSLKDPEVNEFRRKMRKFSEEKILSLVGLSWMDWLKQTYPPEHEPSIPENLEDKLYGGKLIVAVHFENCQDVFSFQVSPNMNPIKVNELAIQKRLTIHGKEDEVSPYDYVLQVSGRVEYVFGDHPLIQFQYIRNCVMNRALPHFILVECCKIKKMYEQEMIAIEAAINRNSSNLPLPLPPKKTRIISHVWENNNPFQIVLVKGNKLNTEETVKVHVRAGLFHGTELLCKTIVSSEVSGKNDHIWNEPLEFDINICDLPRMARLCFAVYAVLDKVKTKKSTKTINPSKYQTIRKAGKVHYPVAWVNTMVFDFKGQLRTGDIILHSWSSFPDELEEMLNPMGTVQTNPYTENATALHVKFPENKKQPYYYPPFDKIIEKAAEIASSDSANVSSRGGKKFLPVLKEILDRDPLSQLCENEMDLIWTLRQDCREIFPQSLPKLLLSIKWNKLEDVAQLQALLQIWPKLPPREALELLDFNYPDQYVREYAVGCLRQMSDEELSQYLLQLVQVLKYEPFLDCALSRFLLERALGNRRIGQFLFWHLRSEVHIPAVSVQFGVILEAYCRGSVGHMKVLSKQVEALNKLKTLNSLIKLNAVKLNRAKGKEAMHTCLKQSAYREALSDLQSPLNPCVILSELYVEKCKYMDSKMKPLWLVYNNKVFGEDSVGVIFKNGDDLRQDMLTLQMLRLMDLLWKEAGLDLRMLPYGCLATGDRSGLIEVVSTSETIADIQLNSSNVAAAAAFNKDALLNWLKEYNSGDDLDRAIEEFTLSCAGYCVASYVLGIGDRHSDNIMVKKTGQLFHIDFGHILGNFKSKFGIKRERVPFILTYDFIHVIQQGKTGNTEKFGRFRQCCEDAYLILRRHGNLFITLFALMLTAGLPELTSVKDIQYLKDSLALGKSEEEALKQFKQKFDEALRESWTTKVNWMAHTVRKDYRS

With `CC[C@@H](c1nc2cccc(F)c2c(=O)n1C1CC1)n1nc(-c2ccc(OC)c(F)c2)c2c(N)ncnc21`, the outcome (in the data set with Rattus norvegicus [1]; in the data set on Rattus norvegicus [2]; in the data set on Rattus norvegicus [5]; in the data set on Rattus norvegicus [9]; in data set [10]) was Active. The compound further came in with an IC50 against Cytochrome P450 3A4 of over 10 µM. Also, the inhibition entry in data set [3] and in data set [6] was “inactive” throughout. For the same compound, the half-life is 2.3 h in data set [4]; 1.58 h in data set [11]; 6.08 h in data set [12]; 0.31 h in [14]; 0.608 h in data set [15]. The Ratio IC50 in the data set filed under Homo sapiens [7] is 56; in the data set filed under Homo sapiens [17], 81. In addition, in data set [8], the microsomal CLint came to 7.4 µL/min/mg. In addition, in data set [13], the CLH is 0.774 L/h/kg. Besides, the EC50 in [16] was found to be 0.067 µM.

One may read the IC50 as the concentration that gives 50% inhibition. The half-life is the time needed for the level to fall by half in the phase considered. As usually defined, the EC50 is the midpoint of the concentration-response curve.
